Here are results for five compounds from publication PMC5400702 (European journal of nuclear medicine and molecular imaging, 2017).

The target in series [1] is T1, α7 nAChRs (Macaca mulatta, UniProt Q866A2). In kind it is in vivo. As to conditions: 2TCM, rhesus monkey; for K1: average across all subjects and gray matter regions.
The format of series [2] is in vivo, Macaca mulatta. As to conditions: arterial plasma, 120 min post-injection, averaged across subjects, rhesus monkey.
Series [3] in a line: Plasma free fraction. The class given is in vitro ADME, Macaca mulatta. As to conditions: rhesus monkey plasma, ultrafiltration. The method, boiled down: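 Plasma from arterial samples of anesthetized rhesus monkeys during radiotracer PET scans was tested. Free fraction was measured by ultrafiltration in triplicate for each scan.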
In series [4] the target is T2, α7 nAChRs (Homo sapiens, UniProt P36544). Kind of series: [18F]ASEM PET imaging in human brain, kinetic modeling and test-retest. As to conditions: for K1 / VT / VT/fp: humans n=6; for VT TRV / VT/fp TRV: humans n=4. The class given is in vivo.
T2 sequence (P36544 23-502): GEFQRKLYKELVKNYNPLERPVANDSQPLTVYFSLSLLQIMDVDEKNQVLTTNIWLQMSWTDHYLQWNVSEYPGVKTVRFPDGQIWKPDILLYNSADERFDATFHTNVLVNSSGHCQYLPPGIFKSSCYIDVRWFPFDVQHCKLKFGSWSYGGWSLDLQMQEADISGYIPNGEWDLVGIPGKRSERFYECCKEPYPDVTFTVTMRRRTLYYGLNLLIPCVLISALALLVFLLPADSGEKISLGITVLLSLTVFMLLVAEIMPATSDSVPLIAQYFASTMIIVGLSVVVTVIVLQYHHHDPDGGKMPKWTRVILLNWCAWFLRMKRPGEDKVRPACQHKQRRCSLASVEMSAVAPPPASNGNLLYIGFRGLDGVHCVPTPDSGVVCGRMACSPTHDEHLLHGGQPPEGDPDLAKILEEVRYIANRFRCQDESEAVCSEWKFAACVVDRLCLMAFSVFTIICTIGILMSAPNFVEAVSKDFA
Series [5] in a line: Parent [18F]ASEM in human arterial plasma. In kind it is in vivo. As to conditions: for parent [18F]ASEM fraction of radioactivity in plasma: human arterial plasma. The method, boiled down:
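Six healthy volunteers (5 M, 1 F; 26–51 y) received 317±87 MBq radiotracer as a 1-min slow bolus into a forearm vein. Manual radial-artery samples were taken over 180 min post-injection. Plasma was analysed by HPLC for parent fraction, giving the metabolite-corrected arterial input function, expressed as SUV.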

A short description of series [6]: Plasma free fraction. The class given is in vitro ADME, human.
For series [7], the target named is T2, α7 nAChRs. As to conditions: two subjects, initial [18F]ASEM human study ref 11; cited from earlier work.
In series [8] the target is T1, α7 nAChRs. In words: [18F]ASEM PET blocking scans with nicotine, varenicline and cold ASEM. As to conditions: for receptor occupancy: Lassen plot.
Series [9] deals with α7 nAChRs. As to conditions: full agonist ref 16, 17; cited from earlier work.
[10] abbreviates: 0.24 mg/kg nicotine, averaged across regions, one value per animal (two animals).
The mark [11] stands for this setting: 0.33 mg/kg varenicline, one value per animal (two animals).

Values joined by “and” are separate entries in the source; they are usually repeats but may differ in a detail not shown here. Equal values may be shown once. Read-outs that look alike come from different tables or passages of the source.

T1 sequence (Q866A2 23-502): as the sequence (P36544 23-502) above, with N171S, R186K, V373M, V376A counted along it

`O=S1(=O)c2cc(N3CCN4CCC3CC4)ccc2-c2cccc([18F])c21` [[^18F]ASEM]: the K1 in [1] is on record as 0.59±0.14 mL/cm^3·min^−1; in series [4] (1TCM, Caudate) it was 0.33±0.03 mL/cm^3 per min; in [4] (1TCM, Cerebellum), 0.36±0.08 mL/cm^3 per min; in [4] (1TCM, Frontal Cortex), 0.35±0.07 mL/cm^3 per min; in series [4] (1TCM, Hippocampus), 0.26±0.04 mL/cm^3 per min; in [4] (1TCM, Occipital Cortex) it was 0.37±0.06 mL/cm^3 per min. For the same compound, the K1 in [4] (1TCM, Putamen) is recorded as 0.39±0.10 mL/cm^3 per min; in series [4] (1TCM, Thalamus), 0.38±0.08 mL/cm^3 per min. Further, in series [1], the k2 was determined as 0.022 ± 0.010 min⁻¹. In series [2], the “parent fraction of total plasma radioactivity” value is 16%. Besides, in [3], the “free fraction (fP) in plasma” value is on record as 14.9±1.1%. Moreover, the VT in series [4] (1TCM, Caudate) is 22.4±3.9 mL/cm^3; in series [4] (1TCM, Cerebellum) it was 20.0±3.2 mL/cm^3; in [4] (1TCM, Frontal Cortex), 24.7±3.0 mL/cm^3; in [4] (1TCM, Hippocampus) it was 21.7±2.3 mL/cm^3; in series [4] (1TCM, Occipital Cortex), 25.6±3.1 mL/cm^3; in series [4] (1TCM, Putamen) it was 25.8±3.6 mL/cm^3. Also, the VT in series [4] (1TCM, Temporal Cortex) came to 26.1±3.7 mL/cm^3; in series [4] (1TCM, Thalamus), 26.6±3.3 mL/cm^3; in series [4] (MA1, Caudate), 21.6±2.6 mL/cm^3; in [4] (MA1, Cerebellum), 19.6±2.5 mL/cm^3; in series [4] (MA1, Frontal Cortex) it was 24.6±2.7 mL/cm^3; in [4] (MA1, Hippocampus), 21.7±2.1 mL/cm^3. For the same compound, the VT came to 25.7±2.7 mL/cm^3 in series [4] (MA1, Occipital Cortex); 25.4±3.0 mL/cm^3 in series [4] (MA1, Putamen); 25.8±3.2 mL/cm^3 in series [4] (MA1, Temporal Cortex); 25.9±2.9 mL/cm^3 in [4] (MA1, Thalamus). The “underestimation of VT with truncated data” value in [4] (60 min of data vs 180 min, humans) is 7.4±5.1%; in series [4] (90 min of data vs 180 min, humans), 5.5±3.8%; in [4] (120 min of data vs 180 min, humans), 4.2±2.6%. In addition, the “test-retest variability of VT” value in [4] (MA1, 120 min of data, four human subjects, all regions) is recorded as 11.7±9.8%; in series [7] it was 10.8±5.1%. For the same compound, the “VT TRV” value in series [4] (MA1, Caudate) came to 12.5±8.1%; in series [4] (MA1, Cerebellum) it was 13.4±7.6%; in [4] (MA1, Frontal Cortex), 11.0±11.4%; in series [4] (MA1, Hippocampus), 10.9±8.4%; in [4] (MA1, Occipital Cortex) it was 10.5±10.5%; in series [4] (MA1, Putamen), 12.0±8.1%. In addition, the “VT TRV” value in series [4] (MA1, Temporal Cortex) amounted to 11.8±10.1%; in series [4] (MA1, Thalamus), 11.0±6.4%. Further, the “VT/fp TRV” value was 6.8±7.4% in series [4] (MA1, Caudate); 7.8±6.2% in series [4] (MA1, Cerebellum); 10.2±7.7% in series [4] (MA1, Frontal Cortex); 8.0±7.8% in [4] (MA1, Hippocampus); 9.9±8.4% in series [4] (MA1, Occipital Cortex); 7.8±7.5% in series [4] (MA1, Putamen). The “VT/fp TRV” value in series [4] (MA1, Temporal Cortex) is 9.1±7.8%; in [4] (MA1, Thalamus), 6.9±7.8%. Besides, the VT/fp in series [4] (MA1, Caudate) was determined as 288±72 mL/cm^3; in series [4] (MA1, Cerebellum), 259±57 mL/cm^3; in series [4] (MA1, Frontal Cortex), 326±66 mL/cm^3; in series [4] (MA1, Hippocampus), 287±58 mL/cm^3; in [4] (MA1, Occipital Cortex) it was 339±70 mL/cm^3; in series [4] (MA1, Putamen), 335±66 mL/cm^3. The VT/fp in series [4] (MA1, Temporal Cortex) is 342±75 mL/cm^3; in series [4] (MA1, Thalamus), 343±75 mL/cm^3. Besides, in series [4] (MA1, four human subjects, all regions), the “test-retest variation of VT/fP” value came out at 9.3±7.3%. Besides, the “peak SUV in brain” value in series [4] (human brain) is reported as 3.0–4.5 SUV. Besides, in series [4] (human brain, post-injection), the “time of peak radioactivity concentration in brain” value lay in the range of 20 to 30 min. Besides, in [4] (humans, administered mass 132±185 ng), the “pharmacological effects following administration” value is given as “No detectable pharmacological effects”. In addition, the “VT higher than previously reported values” in [4] (humans, compared with ref 11) was “roughly 15%”. The “parent [18F]ASEM fraction of radioactivity in plasma” value came to 27.5±7.9% in series [5] (60 min after injection) and 8.8±1.6% in series [5] (180 min post-injection). Also, the “time of peak of parent [18F]ASEM curve in arterial plasma” value in series [5] (humans) was 1.25 min. For the same compound, the “SUV of parent [18F]ASEM curve in arterial plasma at end of scans” value in series [5] (humans, 180 min post-injection) turned out to be 0.47±0.08 SUV. Also, the “peak SUV of parent [18F]ASEM curve in arterial plasma” value in series [5] (humans, at 1.25 min) is 4.4±1.2 SUV. Moreover, the “test-retest variation of plasma free fraction (fP)” value in series [6] (four human subjects) is on record as −5.3±18.0%. In series [6] (human plasma), this compound displayed a fP of 7.7±1.3%. Also, the VND in [8] (estimated from Lassen plots, one value per animal (two animals)) is 25.3 mL/cm^3 and 16.0 mL/cm^3.
For the compound `O=S1(=O)c2cc(N3CCN4CCC3CC4)ccc2-c2cccc(F)c21` [ASEM], the receptor occupancy in [8] (0.67 mg/kg cold ASEM, one animal) is 18.8% and 19%; in series [8] (1.24 mg/kg cold ASEM, two animals), 36.7% and 40.2% and 37–40%.
For `CN1CCC[C@H]1c1cccnc1` [nicotine], in series [8] (setting [10]), the “change of [18F]ASEM VT” value is −0.1±6.7% and 5.3±9.1%; the “change of [18F]ASEM VT/fP” value was −7.2±6.2% and −3.0±8.4%.
In series [1], `O=S1(=O)c2ccc([18F])cc2-c2ccc(N3CCN4CCC3CC4)cc21` [[^18F]DBT-10] had a K1 of 0.66±0.11 mL/cm^3·min^−1 and a k2 of 0.024 ± 0.010 min⁻¹. In addition, in series [2], the “parent fraction of total plasma radioactivity” value was 30%. In addition, in series [3], the “free fraction (fP) in plasma” value came out at 18.3±3.9%.
One may read the Ki as a dissociation constant, usually derived from enzyme kinetics or from competition with a known ligand. Take `c1cnc2cc3c(cc2n1)[C@@H]1CNC[C@H]3C1` [varenicline]: the Ki in [9] is 322 nM. In series [8] (setting [11]), the “change of [18F]ASEM VT” value is −2.6±6.2% and 5.2±16.9%; the “change of [18F]ASEM VT/fP” value is −1.6±5.5% and −5.4±15.2%.
